Source: PubChem (several laboratories)
Casp6 inh = human caspase-6 inhibitors, primary screen, biochemical, VEID-R110 fluorescence, single point, set 2. purified caspase-6, Z-VEID-R110 cleavage fluorescence. 350,000 tested, 0.53% active. inhibition, % at 12.5 µM. P55212. AID 686996, 2013;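 active = mean inhibition across replicates at least about 35%, with every replicate also reaching that limit, limit read from the data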;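 also: 0% = median of neutral control wells and 100% = no fluorescence left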
NS3 helicase inh = inhibitors of HCV NS3 helicase, primary screen, biochemical, Cy5 molecular beacon fluorescence | Hepatitis C virus NS3 helicase | NS3 helicase DNA unwinding | inhibition, % at 10.9 µM | 290,000 tested, 0.56% active;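 active = inhibition above the mean of all tested compounds plus 3 SD, set per campaign, cut at about 35% in these data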;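 also: 0% = DMSO wells and 100% = thioflavine S control wells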
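Compound dosing – single dose, 10.9 µM nominal final, DMSO 0.8% final · System – NS3 helicase fragment of HCV · Buffer or medium – MOPS pH 6.5, MgCl2, DTT, Tween20, BSA · Signal – Cy5 beacon fluorescence read at start and 1 h · Also added – annealed dual-labelled DNA beacon duplex, ATP-started · Schedule – 1 h at 25 °C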
NSD2 inh = NSD2 histone methyltransferase inhibitors, primary screen, biochemical, AlphaScreen, single concentration, set 2; NSD2 peptide methylation, 120 min; inhibition, % at 12.5 µM; 310,000 tested, 0.54% active
DNMT1 inh = human DNMT1 methyltransferase inhibitors, primary screen, biochemical, molecular beacon, fluorescence, HinP1I cleavage, uHTS | inhibition (reported as % activation of signal), % at 10 µM | 360,000 tested, 0.83% active | AID 588458, 2011
Target sequence (P26358 504-1616 limits assumed): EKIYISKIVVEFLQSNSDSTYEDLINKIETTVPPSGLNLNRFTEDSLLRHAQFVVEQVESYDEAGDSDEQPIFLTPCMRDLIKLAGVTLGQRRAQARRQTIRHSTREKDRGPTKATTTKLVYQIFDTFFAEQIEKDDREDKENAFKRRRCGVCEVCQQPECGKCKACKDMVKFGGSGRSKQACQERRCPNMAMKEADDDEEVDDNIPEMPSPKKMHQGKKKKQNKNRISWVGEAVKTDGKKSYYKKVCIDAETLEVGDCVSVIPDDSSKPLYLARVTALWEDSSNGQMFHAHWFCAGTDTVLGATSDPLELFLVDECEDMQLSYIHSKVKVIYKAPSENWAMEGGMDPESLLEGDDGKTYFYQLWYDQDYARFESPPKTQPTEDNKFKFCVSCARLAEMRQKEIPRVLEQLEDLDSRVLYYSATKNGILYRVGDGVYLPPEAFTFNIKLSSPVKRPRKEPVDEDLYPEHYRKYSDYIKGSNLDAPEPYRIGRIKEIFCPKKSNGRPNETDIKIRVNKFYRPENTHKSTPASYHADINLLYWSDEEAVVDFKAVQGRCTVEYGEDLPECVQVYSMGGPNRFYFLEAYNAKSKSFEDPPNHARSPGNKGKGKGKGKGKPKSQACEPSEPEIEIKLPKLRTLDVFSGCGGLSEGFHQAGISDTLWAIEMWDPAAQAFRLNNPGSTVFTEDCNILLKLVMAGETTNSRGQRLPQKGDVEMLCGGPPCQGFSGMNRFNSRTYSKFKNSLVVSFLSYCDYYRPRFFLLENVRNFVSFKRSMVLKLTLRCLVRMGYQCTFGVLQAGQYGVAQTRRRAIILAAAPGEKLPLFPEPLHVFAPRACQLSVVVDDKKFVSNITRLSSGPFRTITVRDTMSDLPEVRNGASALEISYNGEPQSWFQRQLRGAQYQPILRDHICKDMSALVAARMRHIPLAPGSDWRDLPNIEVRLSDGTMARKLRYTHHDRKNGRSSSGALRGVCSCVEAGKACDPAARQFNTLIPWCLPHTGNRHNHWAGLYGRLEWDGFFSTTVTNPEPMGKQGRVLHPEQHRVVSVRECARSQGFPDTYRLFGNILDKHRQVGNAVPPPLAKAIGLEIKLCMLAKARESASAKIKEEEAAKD
The depositor's hits bear a star; nt = not tested or not shown; + = active, no number. Sampled rows, rich in hits. Any-hit rate of the full collection: about 1.5%. Rule as the data show it, unless noted: active = inhibition above about 50%; inactive = the rest.

SMILES	Casp6 inh	NS3 helicase inh	NSD2 inh	DNMT1 inh
C[C@@H]1CN([C@@H](C)CO)C(=O)Cc2cc(NS(=O)(=O)c3cccs3)ccc2O[C@@H]1CN(C)C(=O)Nc1ccccc1	0	nt	nt	nt
CCCCn1c(N)c(N(CCOC)C(=O)c2cc(-c3ccco3)nc3ccccc23)c(=O)[nH]c1=O	61*	nt	-1	43
C[C@@H](O)C#Cc1ccc([C@@H]2[C@H](CO)N3CCCCN(C(=O)c4ccc(F)cc4)C[C@@H]23)cc1	0	nt	nt	nt
C[C@H]1CN([C@@H](C)CO)C(=O)c2cc(C#CCN(C)C)cnc2O[C@H]1CN(C)C(=O)c1ccc2c(c1)OCO2	57*	nt	nt	nt
Cc1ccccc1NC1=C/C(=N\S(=O)(=O)c2ccc(C(=O)O)cc2)c2ccccc2C1=O	99*	7	139*	72*
O=C1CCCC(=O)C1CS(=O)(=O)c1ccccc1	10	0	-1	5
Cc1ccccc1NC(=O)CN1C(=O)S/C(=C\c2ccc(-c3cc(C(=O)O)ccc3C)o2)C1=O	0	9	14	30
Cc1noc(C)c1NC(=O)N[C@H]1CC[C@@H](CC(=O)Nc2ccc(-c3ccccc3)cc2)O[C@@H]1CO	-3	nt	nt	nt
COc1ccc(S(=O)(=O)/N=C2\C=C(Nc3ccc(O)cc3)C(=O)c3ccccc32)cc1	78*	-17	51*	41
CC(=O)N[C@@H]1CC[C@@H](CCNC(=O)C2CCCCC2)O[C@@H]1CO	0	nt	nt	nt
O=C(Cc1cccnc1)N[C@H]1CC[C@@H](CCn2cc(Cc3ccccc3)nn2)O[C@@H]1CO	1	nt	nt	nt
CCCn1c(C)nc2c(c1=O)c1nc3ccccc3nc1n2CCc1ccccc1	nt	-2	nt	nt
O=CN/N=C/c1c(O)ccc2ccccc12	-3	-3	-5	11
COCCN(C(=O)COC(=O)Cc1coc2cc(C)ccc12)c1c(N)n(Cc2ccccc2)c(=O)[nH]c1=O	52*	nt	5	25
Oc1c(N=Nc2nn[nH]n2)ccc2ccccc12	94*	nt	nt	36
Cc1noc(C)c1NC(=O)N(C)C[C@H]1Oc2c(NC(=O)CCCCCC(=O)Nc3ccccc3N)cccc2C(=O)N([C@@H](C)CO)C[C@H]1C	-2	nt	nt	nt
O=C1NC(=O)/C(=C\c2ccccc2OCc2ccccc2)S1	2	13	-1	5
COC(=O)C[C@@H]1CC[C@@H]2[C@@H](COc3ccc(NC(=O)c4ccccc4)cc3C(=O)N2C)O1	0	nt	nt	nt
C[C@@H]1CN([C@H](C)CO)C(=O)c2cc(-c3ccccc3F)cnc2O[C@@H]1CN(C)C(=O)NC1CCCC1	-2	nt	nt	nt
COc1ccc(NC(=S)N(CCN2CCOCC2)Cc2cc3cc4c(cc3[nH]c2=O)OCCO4)cc1	38*	-12	4	-3
CCc1nnc(NS(=O)(=O)c2ccc(NC(=S)NC(=O)/C=C/c3ccccc3)cc2)s1	21	29	16	-1
CC(C)CN1C(=O)NC2(CCCc3ccccc32)C1=O (stereo not drawn)	40*	7	24	1
CCC(=O)Nc1c(C#N)c2nc3ccccc3nc2n1-c1ccc(C)cc1	54*	nt	43	4
O=[N+]([O-])c1ccc2c(c1)N([O-])C1(CCCCC1)[N+]2=O	34	27	84*	nt
COc1ccc2c(c1)c(CCN1C(=O)c3ccccc3C1=O)cn2C(=O)c1ccco1	38*	-2	1	0
SMILES	Casp6 inh	NS3 helicase inh	NSD2 inh	DNMT1 inh
CC(C)(C)c1ccc(C(=O)Nn2c(CCC(=O)O)ccc2-c2cccs2)cc1	39*	28	5	7
O=C(NNS(=O)(=O)c1ccccc1)c1cc2cc3ccccc3nc2s1	nt	0	-2	0
COc1cc(C2C(C#N)=C(N)OC3=C2C(=O)CCC3)c([N+](=O)[O-])cc1OC (stereo not drawn)	nt	28	75*	23
CCCCC/C=C\C/C=C\C/C=C\CCCCC(=O)O	40*	nt	nt	49
O=C(COc1ccc(Cl)cc1Cl)OCC(=O)c1ccc[nH]1	3	nt	6	1
COc1cc(/C=N/Nc2ccc(Cl)c(C(=O)O)c2)ccc1OC(=O)c1cccs1	3	35	30	-2
CCO/C=C1/C(=O)N(c2ccccc2OC)C(=O)c2ccccc21	38*	0	3	-11
COCC(=O)Nc1ccc2c(c1)C(=O)N(C)[C@@H]1CC[C@@H](CC(=O)NCc3ccccc3F)O[C@@H]1CO2	1	nt	nt	nt
CC1=NN(c2ccc(C(=O)O)cc2)C(=O)/C1=C\c1ccc(OC(=O)c2cccs2)cc1	52*	9	24	5
Cc1ccc(/C=C/C2=Cc3c(sc(NC(=O)CSc4n[nH]c(N)n4)c3C#N)C(C)(C)C2)o1	nt	45*	nt	nt
COc1ccccc1Cc1c(-c2ccco2)nc2ccc(Cl)cn12	15	nt	nt	25
C[C@@H]1CN([C@H](C)CO)C(=O)c2cc(Br)cnc2O[C@H]1CN(C)CC1CCCC1	62*	nt	nt	nt
O=C(Nc1ccccc1F)N1CC(=O)N2[C@H](CO)[C@@H](c3ccc(-c4cccnc4)cc3)[C@H]2C1	-1	nt	nt	nt
C[C@H](CO)N1C[C@H](C)[C@@H](CN(C)C(=O)Nc2cccc3ccccc23)Oc2c(NC(=O)C3CCOCC3)cccc2C1=O	52*	nt	nt	nt
CCCn1c(=NC(C)=O)c(C#N)cc2c(=O)n3cccc(C)c3nc21	nt	3	nt	nt
CSc1nc(N(CCO)CCO)c2sc3nc(-c4ccco4)c4c(c3c2n1)CCC4	nt	32	0	96*
CSc1nsc(SCC(=O)Nc2cccc(C(=O)O)c2)n1	-1	-5	-2	11
CCCC(=O)Nc1ccc2c(c1)C(=O)N(C)C[C@H](OC)[C@H](C)CN(C(C)=O)[C@@H](C)CO2	1	nt	nt	nt
N#CC(C#N)=C1C=C2C=C(N3CCOCC3)CCC2CC1 (stereo not drawn)	-2	0	2	+
CCCCc1ccc(NC(=O)CSc2nc(=O)n(CCN(C)C)c3c2CCC3)cc1	-16	nt	-2	-4
O=C(NCc1ccccc1)c1ccc2nc(-c3ccco3)c(-c3ccco3)nc2c1	nt	24	nt	102*
O=[N+]([O-])c1cc2c(cc1/C=N/NS(=O)(=O)c1ccc(Br)cc1)OCO2	44*	20	15	-4
CCN(CC)CCOC(=O)/C=C/c1ccccc1	4	-1	1	1
